Substrate in this data set: Nc1ncnc2c1ncn2[C@H]1C=C[C@@H](CO)O1
In words: Menten constant against adenosine deaminase (ADA). The gist of the method:
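Deamination by calf intestinal mucosa adenosine deaminase (0.15 units, MW 33 000, in 2 mL) in phosphate buffer pH 7.4 at 25 °C, substrate 15–100 μM, monitored by UV at 265 nm. Initial rates from graphical fitting of concentration vs time; Vmax and KM from Lineweaver–Burk plot, kcat calculated from enzyme amount.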

B1: Adenosine deaminase (Bos taurus), P56658 (protein)
chain: MAQTPAFNKPKVELHVHLDGAIKPETILYYGRKRGIALPADTPEELQNIIGMDKPLSLPEFLAKFDYYMPAIAGCREAVKRIAYEFVEMKAKDGVVYVEVRYSPHLLANSKVEPIPWNQAEGDLTPDEVVSLVNQGLQEGERDFGVKVRSILCCMRHQPSWSSEVVELCKKYREQTVVAIDLAGDETIEGSSLFPGHVKAYAEAVKSGVHRTVHAGEVGSANVVKEAVDTLKTERLGHGYHTLEDATLYNRLRQENMHFEVCPWSSYLTGAWKPDTEHPVVRFKNDQVNYSLNTDDPLIFKSTLDTDYQMTKNEMGFTEEEFKRLNINAAKSSFLPEDEKKELLDLLYKAYGMPSPASAEQCL
B1: the Michaelis-Menten constant (Km) was determined as 30 µM.

These data come from ChEMBL document CHEMBL1148339, “Synthesis, structure-activity relationships, and drug resistance of beta-d-3'-fluoro-2',3'-unsaturated nucleosides as anti-HIV Agents” (J Med Chem, 2004).
